Counter-ions that a name gives are not always drawn. Like-named read-outs stand apart in the source and are kept apart here.
Experiments:
[1] = system: genotype 1b replicon cells; settings: read-out: CC50 Measured by others (1b genotype); cited from earlier work
[2] = type: cell-based; settings: human
How it was run: (§1)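 Huh-7.5 cells electroporated with in vitro transcribed luciferase replicon RNA (genotype 1b Bart79I-luc for line 1; full-length genotype 2a FL-J6/JFH-5′C19Rluc2AUbi for line 2). Seeded at ~2–3×10^4 cells/well, medium changed at 24 h then daily, serial compound dilutions, 4 replicates. At 72 h: 10% alamarBlue, 2 h at 37°C, fluorescence read. Normalized to untreated or DMSO controls. Mean ± SD.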

HCV J6-JFH (genotype 2a) = type: cell-based, Hepatitis C virus; settings: SCH503034 alone at 2.5μM, 72hr
[3] = type: cell-based; settings: human; remark: listed apart in the source
How it was run: as §1

[4] = estimated from preclinical animal data; cited from earlier work

For CNC(=O)c1c(-c2ccc(F)cc2)oc2cc(N(CCO)S(C)(=O)=O)c(C3CC3)cc12 [HCV-796], the CC50 [1] is listed as over 100 µM.
For CC(C)(C)OC(=O)N[C@H]1CCCCC/C=C\[C@@H]2C[C@@]2(C(=O)NS(=O)(=O)C2CC2)NC(=O)[C@@H]2C[C@@H](OC(=O)N3Cc4cccc(F)c4C3)CN2C1=O [ITMN-191], the CC50 [1] is listed as over 50 µM.
For CC(C)[C@H](N)C(=O)O[C@@H]1[C@@H](CO)O[C@@H](n2ccc(N)nc2=O)[C@]1(C)O [NM-283, valopicitabine], the CC50 [1] is given as over 100 µM.
NC(=O)c1ncn([C@@H]2O[C@H](CO)[C@@H](O)[C@H]2O)n1 [Ribavirin] showed a CC50 at 72 h [2] of over 100 µM.
For CC(C)(C)NC(=O)N[C@H](C(=O)N1C[C@H]2[C@@H]([C@H]1C(=O)NC(CC1CCC1)C(=O)C(N)=O)C2(C)C)C(C)(C)C (stereo partly drawn) [SCH-503034, Boceprevir], the “decrease of viral replication” value (HCV J6-JFH (genotype 2a)) was ~ 1 log, the CC50 at 72 h [2] was over 100 µM and the CC50 at 72 h [3] was over 100 µM. The CC50 [1] was over 100 µM.
For CCC[C@H](NC(=O)[C@@H]1[C@H]2CCC[C@H]2CN1C(=O)[C@@H](NC(=O)[C@@H](NC(=O)c1cnccn1)C1CCCCC1)C(C)(C)C)C(=O)C(=O)NC1CC1 [VX-950, Telaprevir], the CC50 [1] is given as 26.7 to 82 µM.
In the case of Clc1ccc(Cn2c(CN3CCCC3)nc3ccccc32)cc1 [clemizole, clemizole hydrochloride], the “no observed adverse events level (NOAEL)” value [4] is listed as 100 mg/kg/day, the CC50 at 72 h [2] is listed as 35 ± 0.5 µM and the CC50 at 72 h [3] is listed as 40 ± 5 µM.

From paper PMC3008401 (The Journal of infectious diseases, 2010)
